# This is a sample that favours compounds with a hit; in the whole collection about 1.8% have one here.
# Rin1 Abl inh = inhibitors of Rin1-Abl protein binding, primary screen, biochemical, TR-FRET; 360,000 compounds, 0.4% hits; inhibition, % at 7.35 µM; in the data active means inhibition above about 5%, passing the limit was not always enough
# PG9 Ab binder = binders of HIV-1 gp120 antibody PG9, primary screen, biochemical, TR-FRET; HIV-1 gp120 / PG9 antibody interaction; 360,000 compounds, 0.43% hits; inhibition, % at 6.7 µM; TR-FRET gp120-PG9 antibody binding; in the data active means inhibition above about 8.5%
# TbMetRS inhib = T. brucei MetRS inhibitors, primary screen, biochemical, luminescence | AID 624268, 2012 | purified T. brucei MetRS, ATP depletion, Kinase-Glo luminescence | inhibition, % at 11.9 µM | 360,000 compounds, 0.4% hits | methionyl-tRNA synthetase (Trypanosoma brucei brucei);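 active means inhibition above a per-plate cutoff of the control wells' mean inhibition plus 3 SD, cut at about 5.5% in these data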;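 further: 0% = DMSO wells median and 100% = median of wells with control inhibitor compound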
#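 Measured by: Kinase-Glo luciferase luminescence reporting remaining unconsumed ATP. Material: purified T. brucei MetRS enzyme. Doses: 11.9 µM compound single dose, 0.9% DMSO. Medium: HEPES buffer containing pyrophosphatase, BSA, spermine, DTT. Times: 15 min preincubation, 2 h reaction, all 25 °C. Reagent: methionine, ATP and bulk E. coli tRNA.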
# NR1D1 modulator = modulators of Rev-erb alpha DNA binding, primary screen, biochemical, FITC-DNA, fluorescence polarization, uHTS; 370,000 compounds, 0.79% hits; activity, % at 10 µM; AID 1259318, 2017; Rev-erbα–FITC-DNA binding, 90 min; Nuclear receptor subfamily 1 group D member 1 (Homo sapiens), P20393;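 active means activity above about 14%, limit read from the data; passing the limit was not always enough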;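 further: 0% = DMSO wells with 35 nM protein and 100% = DMSO wells with 750 nM protein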
# Rev-erbA confirm = modulators of Rev-erb alpha DNA binding, confirmation, biochemical, FITC-DNA, fluorescence polarization, single point; shares compounds with NR1D1 modulator; 90 min; activation, % at 25 µM; 3,000 compounds, 61% hits; AID 1259319, 2017;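 active means activation at or above a set limit, or at least 3 SD above the negative control mean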;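 further: 0% = 35 nM protein with DMSO and 100% = 750 nM protein high control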
# RORg counter = modulation of RORgamma DNA binding, dose response, counter-screen for Rev-erb alpha modulator project, biochemical, fluorescence polarization, FITC-DNA | purified RORgamma protein-FITC-DNA binding | 910 compounds, 8% hits | IC50, µM | shares compounds with NR1D1 modulator;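 active means Compounds whose fitted half-maximal concentration for disrupting protein-DNA binding is below 10 micromolar; the record names Rev-erb in its text, so the target is in doubt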
# * marks the source's active call; other numbers are inactive results; i = inactive; . = no result shown.
SMILES,Rin1 Abl inh,PG9 Ab binder,TbMetRS inhib,NR1D1 modulator,Rev-erbA confirm,others
N#C/C(=C/c1ccc(N2CCCCC2)o1)C(=O)Nc1ccc2ccccc2c1,-10.6,-1.2,-0.3,67.2*,24.9*,
O=C(O)C1Nc2c(Cl)cc(Cl)cc2C2C=CCC12 (configuration not stated),1.2,.,-1.2,.,.,
OCC[n+]1ccc(/C=C/c2c[nH]c3ccccc23)cc1,-106.7,-16.1,0.0,160.7*,144.1*,RORg counter=i
CCOC(=O)c1ccc(NC(=O)C2(c3ccc(Cl)cc3)CCCC2)cc1,-1.8,0.5,-0.4,2.0,.,
CC(C)CCN1C(=O)c2cccc3c(N)ccc(c23)C1=O,-18.4,0.6,1.1,139.1*,132.3*,RORg counter=i
O=C(Nn1c(O)c(C=C2N=c3ccccc3=N2)sc1=S)c1cccc(Cl)c1,-6.0,-1.5,1.6,6.0,.,
COc1ccc(NC(=O)c2oc3cc(C)c(C)cc3c2C)c(OC)c1,-0.8,-1.1,-1.6,20.6*,4.3,
COc1ccc2oc(C(=O)Nc3ccccc3N3CCOCC3)c(C)c2c1,3.6,2.2,-0.5,29.5*,9.0,
CCn1c(SCC(=O)Nc2ccc(C(C)=O)cc2)nc2nc3c(cc2c1=O)CCCC3,0.4,-0.4,-0.2,17.2*,5.2,
Cc1nn(C)c(C)c1NC(=O)CSc1nc(-c2ccccc2Cl)nc2c1cnn2-c1ccccc1,-5.2,2.9,0.3,102.2*,91.9*,RORg counter=6.77*
CCOC(=O)O[C@H](C)OC(=O)C1N2C(=O)[C@H](NC(=O)C(N)c3ccccc3)C2SC1(C)C (some centres not stated),.,.,.,-1.9,.,
O=C(CSc1nnnn1-c1ccc2c(c1)OCCO2)c1cccc2c1OCCO2,1.7,-1.9,0.6,107.3*,81.0*,RORg counter=>40
Cc1ccc(-n2nc3c(c2NC(=O)c2ccc(OC(C)C)cc2)CS(=O)C3)cc1 (configuration not stated),-4.1,-0.4,-0.3,-0.5,.,
CCCN(CC1CC1)C(=O)c1oc(=O)c2ccccc2c1-c1ccc(C)cc1,.,.,.,4.0,.,
COc1ccc(C(=O)N2CCNC(=O)C2CC(=O)Nc2cc(Cl)ccc2OC)cc1 (configuration not stated),0.4,-0.7,0.3,-1.5,.,
CCN1C(=O)c2cccc3c(Cl)ccc(c23)C1=O,-1.4,0.6,0.0,41.0*,29.8*,
CC(=O)c1ccc(NC(=O)COc2ccccc2C(=O)Nc2ccccc2)cc1,1.9,-3.1,-0.1,-1.5,.,
COc1ccc(C)cc1NC(=O)c1sc2ncnc(N3CCN(c4ccccn4)CC3)c2c1C,3.4,-0.8,-0.3,37.4*,2.6,
CC(=O)CC[C@@H]1CC[C@]2(CCCN(C(=O)c3ccno3)C2)O1,.,.,.,11.9,.,
C[C@@H]1CN([C@@H](C)CO)C(=O)c2cc(Br)cnc2O[C@@H]1CN(C)Cc1ccccn1,.,0.2,.,-9.8,.,
COc1cc2c(C)nc3c(c(C)nn3-c3ccccc3)c2cc1OC,-4.3,-1.0,0.6,20.8*,-2.9,
Cc1ccc(Cn2c(SCC(=O)Nc3cc(C)on3)nc3ccccc3c2=O)cc1,0.4,16.8*,-0.2,45.3*,18.5*,
COc1ccc(CNC(=O)C(C#N)c2nc3ccccc3nc2N2CCCC2)cc1 (configuration not stated),-0.3,0.1,-0.5,41.9*,23.0*,
C=C(c1ccccc1OCc1cccc(Cl)c1)n1ccnc1,.,.,.,-0.7,.,
COc1ccc(C(=O)N2C(=O)c3ccc(N)cc3C2=O)cc1,-0.8,1.4,0.9,23.2*,6.6,
SMILES,Rin1 Abl inh,PG9 Ab binder,TbMetRS inhib,NR1D1 modulator,Rev-erbA confirm,others
S=C(NCCN1CCCCC1)Nc1ccc(Br)cc1,-0.6,-2.4,0.7,2.3,.,
Cc1c(/C(O)=C2/C(=O)C(=O)N(CCN3CCOCC3)C2c2cccs2)cnn1-c1ccccc1 (configuration not stated),-2.9,4.9,0.0,21.2*,25.6*,
CCc1ccccc1NC(=O)CSc1nc2cc(C(=O)NCC3CCCO3)ccc2c(=O)n1CC1CCCO1 (configuration not stated),-0.2,-1.2,-0.1,1.5,.,
O=C(Cn1c(C(F)(F)F)nc2ccccc21)Nc1ccccc1N1CCOCC1,2.0,-0.9,-0.6,5.1,.,
Cc1ccc(-c2nc(SCC(=O)Nc3cc(C)on3)c3c(=O)n(C)c(=O)n(C)c3n2)cc1,4.0,0.8,-0.3,24.1*,17.5*,
CCCCn1c(=O)[nH]c(=O)c2c1nc(-c1ccc(OCCC)c(OCC)c1)n2C,-0.6,-0.1,0.3,21.3*,-6.1,
C/C(N)=C(/C#N)C(=O)CSc1nc2ccccc2c(=O)n1Cc1ccc(C)cc1,-50.4,1.2,-0.8,69.7*,25.4*,
O=C(Nc1ccccc1)c1cc2c(=O)c3ccccc3oc2nc1C(F)(F)F,-1.5,5.5,-0.1,46.3*,34.0*,RORg counter=>40
C(=Cc1c[nH]c2ccccc12)c1nccc2ccccc12,-9.0,-2.2,0.6,25.5*,23.0*,
COC(=O)[C@]12C[C@H](CC(=O)N3CCC(c4ccccc4)CC3)C(=O)N(Cc3ccc4c(c3)OCO4)C1=C[C@H](COCc1ccccc1)O[C@@H]2C,.,-0.2,.,0.2,.,
CCOc1ccc2[nH]c3c(=O)n(CCC4=CCCCC4)cnc3c2c1,-1.6,-1.6,0.1,19.4*,-0.5,
O=C(Nc1cccc(F)c1)c1cccnc1,-4.2,-1.4,0.3,-1.2,.,
C=CCOc1ccc(C2C(C(=O)c3cccs3)=C(O)C(=O)N2c2nnc(C)s2)cc1 (configuration not stated),-0.6,2.4,-1.2,33.5*,53.9*,RORg counter=>40
CCOC(=O)[C@@]12CN(C(=O)OC(C)(C)C)CC=C1N(Cc1ccc(OC)cc1)C(=O)[C@H]2CC(=O)N1CCC(c2ccccc2)CC1,.,.,.,-1.8,.,
S=c1nc(C2CCCCC2)[nH]c2ccccc12,-14.0,8.2,0.1,16.4*,12.7,
COC(=O)C1(F)C(=O)NC(=O)NC1OC (configuration not stated),.,-0.7,.,-1.4,.,
CCC(C)c1ccc(NC(=O)CSc2nnc(-c3cccc(C)c3)n2C)cc1 (configuration not stated),.,.,.,-3.4,.,
Cc1ccc(NC(=O)COC(=O)c2ccc(F)cc2Cl)c(Br)c1,-1.7,1.5,0.6,2.8,.,
COc1ccc(CCNC(=O)CCCc2nnc3n(C)c(=O)c4sccc4n23)cc1OC,1.7,-0.7,0.1,-9.0,.,
Cc1cccc(C(=O)NNC(=O)c2cc3cc4ccccc4nc3s2)c1,0.7,-4.6,-1.2,-1.1,.,
Cn1c(Cc2cccs2)nnc1SCC(=O)Nc1ccc2c(c1)OCCO2,.,.,.,-6.6,.,
